Data from paper PMC5480311 (ACS infectious diseases, 2016).

What was measured:
[1] = molecular target: PCNA−P21 interaction (Homo sapiens, UniProt P12004); assay: FP assay of PCNA−P21 interaction; format: binding; conditions: incubation up to 60 min, not meaningfully changed
Method in brief: (§1)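 Fluorescence polarization assays of each protein–peptide pair: UL44–P54 (GST-fused UL44ΔC290 with fluorescently labelled P54), UL42–P30 and PCNA–p21. Test compound was pre-incubated for set times, up to 60 min, before FP was read. Normalized mP relative to the no-inhibitor control was plotted against compound concentration. Error bars are standard errors of the mean.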

[2] = molecular target: UL44 K60A−P54 interaction (Human cytomegalovirus, UniProt P16790, K60A); assay: FP assay of mutant UL44 K60A−P54 interaction; format: binding; conditions: read-out: inhibition of UL44 K60A−P54 interaction
[3] = molecular target: UL44 binding to full-length UL54 (Human cytomegalovirus, UniProt P16790); assay: UL54−UL44 interaction assay by biolayer interferometry
Method in brief: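 Biolayer interferometry measured UL44 binding to full-length UL54 in the presence of test compound. Signal is given relative to binding without compound, and error bars are standard errors of the mean.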

[4] = molecular target: UL54 (Human cytomegalovirus, UniProt P08546); assay: DNA synthesis by UL54 alone, filter binding assay; format: biochemical
Method in brief: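 Basal DNA synthesis by UL54 alone, without UL44, was measured by filter-binding assay across test compound concentrations. Signal is given relative to no compound, and error bars are standard errors of the mean.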

[5] = molecular target: UL54/UL44 DNA polymerase (Human cytomegalovirus, UniProt P16790); assay: Long-chain DNA synthesis by UL54−UL44; format: biochemical
Method in brief: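 UL54 with UL44 was used to make long-chain DNA products, and their formation was followed across a dose series of test compound, with product lanes compared. Signal is expressed relative to the no-compound reaction, and error bars are standard errors of the mean.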

[6] = molecular target: UL44−P54 interaction (Human cytomegalovirus, UniProt P16790); assay: FP assay of UL44−P54 interaction; format: binding; conditions: IC50, inhibition of P54−UL44 interaction, incubation time 20 min or beyond
Method in brief: as §1

[7] = molecular target: UL42−P30 interaction (Human herpesvirus 1, UniProt P10226); assay: FP assay of UL42−P30 interaction; format: binding, herpes simplex virus-1
Method in brief: as §1

Chain of PCNA−P21 interaction (P12004 whole entry, the tested form may be a part): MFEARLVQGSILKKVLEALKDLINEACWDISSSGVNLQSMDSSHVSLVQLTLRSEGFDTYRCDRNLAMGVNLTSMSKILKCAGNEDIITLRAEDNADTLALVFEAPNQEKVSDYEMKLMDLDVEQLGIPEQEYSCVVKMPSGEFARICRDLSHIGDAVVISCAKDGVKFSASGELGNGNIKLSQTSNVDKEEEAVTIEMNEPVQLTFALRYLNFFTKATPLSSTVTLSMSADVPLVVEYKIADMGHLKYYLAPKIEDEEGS

CSc1scc2c1C(=O)C(=CN(C)C)CC2 [SGM8]
inhibition of P21−PCNA interaction [1]: very weak inhibition | inhibition at 20 µM [2]: < 50% | IC50 [3]: 4.5 µM | IC50 [4]: > 100 µM | IC50 [5]: 3.2 µM | IC50 [6]: 2 µM | IC50 [7]: ~20 µM | change of inhibition of P30−UL42 interaction on longer incubation ([7]; incubation time extended to 60 min): only slightly increased
